{"source": "ChEMBL document CHEMBL1125733", "about": "“Fluoronaphthyridines and -quinolones as antibacterial agents. 3. Synthesis and structure-activity relationships of new 1-(1,1-dimethyl-2-fluoroethyl), 1-[1-methyl-1-(fluoromethyl)-2-fluoroethyl], and 1-[1,1-(difluoromethyl)-2-fluoroethyl] substituted derivatives” (J Med Chem, 1991)", "key": {"Canis familiaris [1]": {"tested_on": "Canis familiaris", "test": "Compound was evaluated in vivo in urine sample collected over 24 hours for its concentration after 25 mg/kg peroral administration to dogs.", "settings": "route oral"}, "Morganella morganii": {"tested_on": "Morganella morganii", "test": "In vitro antibacterial activity against Morganella morganii A 15153", "type": "functional"}, "[2]": {"test": "Compound was evaluated in vivo in blood samples from the orbital sinus for its concentration after an intramuscular administration of 40 mg/kg in mice.", "type": "ADME, organism-based", "design": "dose 40 mg/kg, route intramuscular", "settings": "mouse, im", "summary_of_the_method": "(§1)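 Mice were dosed at 40 mg/kg, either orally with a blunt needle and syringe or intramuscularly, with separate groups for each route. Blood was drawn from the orbital sinus at 5, 15, 30, 60, 120 and 180 min. Urine was pooled over 24 h. Drug levels were measured by agar disk diffusion microbioassay with Salmonella enteritidis A9531 as the assay organism.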"}, "Mus musculus [3]": {"tested_on": "Mus musculus", "test": "Compound was evaluated in vivo in urine sample collected over 24 hours for its concentration after 40 mg/kg an intramuscular administration to mice", "type": "functional", "summary_of_the_method": "as §1"}, "Escherichia coli [4]": {"tested_on": "Escherichia coli", "test": "Compound was tested for the dose to protect 50% of mice from lethal infection against Escherichia coli A 15119 after peroral administration to OF1-strain of female Swiss mice.", "type": "functional", "settings": "po, read-out: PD50", "summary_of_the_method": "(§2)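 Compounds dissolved in sterile water and given orally to female OF1 Swiss mice weighing 18-25 g, five mice per group.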"}, "Enterococcus faecalis": {"tested_on": "Enterococcus faecalis", "test": "In vitro antibacterial activity against Enterococcus faecalis A 9809", "type": "functional"}, "[5]": {"test": "Compound was evaluated in vivo in blood samples from the orbital sinus for its concentration after a peroral administration of 40 mg/kg in mice", "type": "ADME, organism-based", "design": "dose 40 mg/kg, route oral", "settings": "mouse, po", "summary_of_the_method": "as §1"}, "Streptococcus pneumoniae": {"tested_on": "Streptococcus pneumoniae", "test": "In vitro antibacterial activity against Streptococcus pneumoniae A 9585", "type": "functional"}, "Klebsiella pneumoniae": {"tested_on": "Klebsiella pneumoniae", "test": "In vitro antibacterial activity against Klebsiella pneumoniae A 9664", "type": "functional"}, "Escherichia coli [6]": {"tested_on": "Escherichia coli", "test": "In vitro antibacterial activity against Escherichia coli A 15119", "type": "functional"}, "in vivo [7]": {"test": "in vivo", "settings": "dog, po, 25 mg/kg"}, "Haemophilus influenzae": {"tested_on": "Haemophilus influenzae", "test": "In vitro antibacterial activity against Haemophilus influenzae A 21515", "type": "functional"}, "Serratia marcescens": {"tested_on": "Serratia marcescens", "test": "In vitro antibacterial activity (minimum inhibitory concentration) against Serratia marcescens A 20019.", "type": "functional"}, "Pseudomonas aeruginosa [8]": {"tested_on": "Pseudomonas aeruginosa", "test": "Compound was tested for the dose to protect 50% of mice from lethal infection against Pseudomonas aeruginosa A9843 after peroral administration to OF1-strain of female Swiss mice.", "type": "functional", "settings": "po, read-out: PD50", "summary_of_the_method": "as §2"}, "Staphylococcus aureus [9]": {"tested_on": "Staphylococcus aureus", "test": "In vitro antibacterial activity (minimum inhibitory concentration, MIC) against Staphylococcus aureus A 9537.", "type": "functional"}, "[10]": {"test": "Compound was tested for the dose to protect 50% of mice from lethal infection against Streptococcus pneumoniae after peroral administration to OF1-strain of female Swiss mice.", "type": "functional", "settings": "po, read-out: PD50", "summary_of_the_method": "as §2"}, "Staphylococcus aureus [11]": {"tested_on": "Staphylococcus aureus", "test": "Compound was tested for the dose to protect 50% of mice from lethal infection against Staphylococcus aureus A 9606 after peroral administration to OF1-strain of female Swiss mice.", "type": "functional", "settings": "po, read-out: PD50", "summary_of_the_method": "as §2"}, "Staphylococcus aureus [12]": {"tested_on": "Staphylococcus aureus", "test": "In vitro antibacterial activity against Staphylococcus aureus A 24227", "type": "functional"}, "Mus musculus [13]": {"tested_on": "Mus musculus", "test": "Compound was evaluated in vivo in urine sample collected over 24 hours for its concentration after 40 mg/kg peroral administration to mice", "type": "functional", "settings": "route oral", "summary_of_the_method": "as §1"}, "[14]": {"test": "Compound was evaluated in vivo in blood samples from the orbital sinus for its half life after 40 mg/kg of intramuscular administration in mice.", "type": "ADME, organism-based", "design": "dose 40 mg/kg, route intramuscular", "settings": "mouse, im"}, "Bacteroides fragilis": {"tested_on": "Bacteroides fragilis", "test": "Compound was tested in vitro for its antibacterial activity (minimum inhibitory concentration) against Bacteroides fragilis A 22862.", "type": "functional", "settings": "A22862"}, "Mus musculus [15]": {"species": "Mus musculus", "settings": "in vivo, po, 40 mg/kg"}, "Proteus mirabilis": {"tested_on": "Proteus mirabilis", "test": "In vitro antibacterial activity (minimum inhibitory concentration, MIC) against Proteus mirabilis A 9900", "type": "functional"}, "Enterobacter cloacae": {"tested_on": "Enterobacter cloacae", "test": "In vitro antibacterial activity against Enterobacter cloacae A 9656", "type": "functional"}, "in vivo [16]": {"test": "in vivo", "settings": "dog, po, 25 mg/kg", "remark": "listed apart in the source"}, "Pseudomonas aeruginosa [17]": {"tested_on": "Pseudomonas aeruginosa", "test": "Compound was tested in vitro for its antibacterial activity (minimum inhibitory concentration, MIC) against Pseudomonas aeruginosa A 9843", "type": "functional"}, "Mus musculus [18]": {"tested_on": "Mus musculus", "test": "Compound was evaluated in vivo in blood samples from the orbital sinus for its concentration using Area under the time-concentration curve after 40 mg/kg intramuscular administration to mice", "type": "ADME, organism-based", "design": "dose 40 mg/kg, route intramuscular", "settings": "im", "summary_of_the_method": "as §1"}, "in vivo [19]": {"test": "in vivo", "settings": "mouse, blood, po, 40 mg/kg"}, "Canis familiaris [20]": {"species": "Canis familiaris", "settings": "dog, in vivo, po, 25 mg/kg"}}, "data": [{"smiles": "CC(C)(C)n1cc(C(=O)O)c(=O)c2cc(F)c(N3CC[C@H](N)C3)cc21.CS(=O)(=O)O", "values": [{"measurement": "UR", "setting": "Canis familiaris [1]", "result": 7.7, "unit": "%"}, {"measurement": "MIC", "setting": "Morganella morganii", "result": 0.13, "unit": "µg/mL"}, {"measurement": "Cmax", "setting": "[2]", "result": 6000, "unit": "ng/mL"}, {"measurement": "UR", "setting": "Mus musculus [3]", "result": 24, "unit": "%"}, {"measurement": "ED50", "setting": "Escherichia coli [4]", "result": 9.5, "unit": "mg/kg"}, {"measurement": "MIC", "setting": "Enterococcus faecalis", "result": 0.13, "unit": "µg/mL"}, {"measurement": "Cmax", "setting": "[5]", "result": 3000, "unit": "ng/mL"}, {"measurement": "MIC", "setting": "Streptococcus pneumoniae", "result": 0.06, "unit": "µg/mL"}, {"measurement": "MIC", "setting": "Klebsiella pneumoniae", "result": 0.5, "unit": "µg/mL"}, {"measurement": "S", "result": 250, "unit": "µg/mL"}, {"measurement": "MIC", "setting": "Escherichia coli [6]", "result": 0.016, "unit": "µg/mL"}, {"measurement": "Cmax", "setting": "in vivo [7]", "result": 2800, "unit": "ng/mL"}, {"measurement": "MIC", "setting": "Haemophilus influenzae", "result": 0.008, "unit": "µg/mL"}, {"measurement": "MIC", "setting": "Serratia marcescens", "result": 0.13, "unit": "µg/mL"}, {"measurement": "ED50", "setting": "Pseudomonas aeruginosa [8]", "result": 10.2, "unit": "mg/kg"}, {"measurement": "MIC", "setting": "Staphylococcus aureus [9]", "result": 0.008, "unit": "µg/mL"}, {"measurement": "ED50", "setting": "[10]", "result": "> 25", "unit": "mg/kg"}, {"measurement": "ED50", "setting": "Staphylococcus aureus [11]", "result": 14.4, "unit": "mg/kg"}, {"measurement": "MIC", "setting": "Staphylococcus aureus [12]", "result": 0.03, "unit": "µg/mL"}, {"measurement": "UR", "setting": "Mus musculus [13]", "result": 14, "unit": "%"}, {"measurement": "half-life", "setting": "[14]", "result": 0.9, "unit": "h"}, {"measurement": "MIC", "setting": "Bacteroides fragilis", "result": 8, "unit": "µg/mL"}, {"measurement": "AUC", "setting": "Mus musculus [15]", "result": 5000, "unit": "ng·h/mL"}, {"measurement": "MIC", "setting": "Proteus mirabilis", "result": 0.06, "unit": "µg/mL"}, {"measurement": "MIC", "setting": "Enterobacter cloacae", "result": 0.06, "unit": "µg/mL"}, {"measurement": "half-life", "setting": "in vivo [16]", "result": 4, "unit": "h"}, {"measurement": "MIC", "setting": "Pseudomonas aeruginosa [17]", "result": 0.25, "unit": "µg/mL"}, {"measurement": "AUC", "setting": "Mus musculus [18]", "result": 15000, "unit": "ng·h/mL"}, {"measurement": "half-life", "setting": "in vivo [19]", "result": 1.1, "unit": "h"}, {"measurement": "AUC", "setting": "Canis familiaris [20]", "result": 30000, "unit": "ng·h/mL"}]}]}
